Laboratory results reported in ChEMBL document CHEMBL5385940 (J Nat Prod, 2024).
Active and inactive are the calls of the source. The rule behind the calls is not given here.

Assays:
[1] = Cytotoxicity against mouse 3T3-L1 cells transfected with Lenti-PPARgamma-Luc reporter assessed as cell viability at 30 uM incubated for 48 hrs by CCK-8 assay relative to control; type: toxicity, cell-based; details: read-out: Activity
Outline: (§1)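 3T3-L1-Lenti-PPARγ-Luc reporter cells (lentivirus-transduced) exposed to alkaloids at a range of concentrations. Viability by CCK-8, absorbance at 450 nm, relative to control, used to set maximum noncytotoxic concentrations. Triplicate.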

[2] = Cytotoxicity against mouse 3T3-L1 cells transfected with Lenti-PPARgamma-Luc reporter assessed as cell viability at 10 uM incubated for 48 hrs by CCK-8 assay relative to control; type: toxicity, cell-based; details: read-out: Activity; outline: as §1
[3] = Cytotoxicity against mouse 3T3-L1 cells assessed as cell viability at 15 uM incubated for 48 hrs by CCK-8 assay relative to control; type: toxicity, cell-based; details: read-out: Activity
Outline: (§2)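 3T3-L1 preadipocytes seeded at 1 × 10^3 cells/well and left 12 h, then exposed to alkaloids for 48 h. Viability by CCK-8, absorbance at 450 nm, relative to control. Lovastatin 5 μM included. Mean ± SD, n = 3.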

[4] = Cytotoxicity against mouse 3T3-L1 cells assessed as cell viability at 25 uM incubated for 48 hrs by CCK-8 assay relative to control; type: toxicity, cell-based; details: read-out: Activity; outline: as §2
[5] = Cytotoxicity against mouse 3T3-L1 cells transfected with Lenti-PPARgamma-Luc reporter assessed as cell viability at 25 uM incubated for 48 hrs by CCK-8 assay relative to control; type: toxicity, cell-based; details: read-out: Activity; outline: as §1
[6] = Cytotoxicity against mouse 3T3-L1 cells transfected with Lenti-PPARgamma-Luc reporter assessed as cell viability at 1 uM incubated for 48 hrs by CCK-8 assay relative to control; type: toxicity, cell-based; details: read-out: Activity; outline: as §1
[7] = Cytotoxicity against mouse 3T3-L1 cells assessed as cell viability at 20 uM incubated for 48 hrs by CCK-8 assay relative to control; type: toxicity, cell-based; details: read-out: Activity; outline: as §2
3T3-L1 [8] = experiment: Inhibition of adipogenesis in mouse 3T3-L1 cells assessed as downregulation of PPARgamma relative protein level […] by Western blot analysis; type: functional, cell-based
Outline: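 Differentiated 3T3-L1 adipocytes treated with alkaloids at several doses. Lysed in RIPA with PMSF on ice for 30 min. Proteins transferred to PVDF and blocked with 5% skim milk for 2 h at 25 °C. Primary antibody 2 h, HRP secondary 1 h. PPARγ protein level expressed relative to control. n = 3.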

[9] = Cytotoxicity against mouse 3T3-L1 cells transfected with Lenti-PPARgamma-Luc reporter assessed as cell viability at 0.1 uM incubated for 48 hrs by CCK-8 assay relative to control; type: toxicity, cell-based; details: read-out: Activity; outline: as §1
[10] = Cytotoxicity against mouse 3T3-L1 cells assessed as cell viability at 10 uM incubated for 48 hrs by CCK-8 assay relative to control; type: toxicity, cell-based; details: read-out: Activity; outline: as §2
[11] = Cytotoxicity against mouse 3T3-L1 cells transfected with Lenti-PPARgamma-Luc reporter assessed as cell viability at 5 uM incubated for 48 hrs by CCK-8 assay relative to control; type: toxicity, cell-based; details: read-out: Activity; outline: as §1
3T3-L1 [12] = experiment: Anti-adipogenic activity in mouse 3T3-L1 cells transfected with Lenti-PPARgamma-Luc reporter assessed as inhibition of PPARgamma expression by luminescence based microplate reader analysis; type: functional, cell-based
3T3-L1 [13] = experiment: Anti-adipogenic activity in mouse 3T3-L1 preadipocytes assessed as inhibition of lipid accumulation incubated for 6 days by Nile Red staining based fluorescence microscopic analysis; type: functional, cell-based; details: time 6.0 day
[14] = Cytotoxicity against mouse 3T3-L1 cells transfected with Lenti-PPARgamma-Luc reporter assessed as cell viability at 20 uM incubated for 48 hrs by CCK-8 assay relative to control; type: toxicity, cell-based; details: read-out: Activity; outline: as §1
[15] = Cytotoxicity against mouse 3T3-L1 cells assessed as cell viability at 5 uM incubated for 48 hrs by CCK-8 assay relative to control; type: toxicity, cell-based; details: read-out: Activity; outline: as §2
[16] = Cytotoxicity against mouse 3T3-L1 cells transfected with Lenti-PPARgamma-Luc reporter assessed as cell viability at 15 uM incubated for 48 hrs by CCK-8 assay relative to control; type: toxicity, cell-based; details: read-out: Activity; outline: as §1
[17] = Cytotoxicity against mouse 3T3-L1 cells transfected with Lenti-PPARgamma-Luc reporter assessed as cell viability at 7.5 uM incubated for 48 hrs by CCK-8 assay relative to control; type: toxicity, cell-based; details: read-out: Activity; outline: as §1
[18] = Cytotoxicity against mouse 3T3-L1 cells transfected with Lenti-PPARgamma-Luc reporter assessed as cell viability at 2.5 uM incubated for 48 hrs by CCK-8 assay relative to control; type: toxicity, cell-based; details: read-out: Activity; outline: as §1
[19] = Cytotoxicity against mouse 3T3-L1 cells assessed as cell viability at 3 uM incubated for 48 hrs by CCK-8 assay relative to control; type: toxicity, cell-based; details: read-out: Activity; outline: as §2
[20] = Cytotoxicity against mouse 3T3-L1 cells assessed as cell viability at 1 uM incubated for 48 hrs by CCK-8 assay relative to control; type: toxicity, cell-based; details: read-out: Activity; outline: as §2
[21] = Cytotoxicity against mouse 3T3-L1 cells transfected with Lenti-PPARgamma-Luc reporter assessed as cell viability at 2 uM incubated for 48 hrs by CCK-8 assay relative to control; type: toxicity, cell-based; details: read-out: Activity; outline: as §1
[22] = Cytotoxicity against mouse 3T3-L1 cells transfected with Lenti-PPARgamma-Luc reporter assessed as cell viability at 4 uM incubated for 48 hrs by CCK-8 assay relative to control; type: toxicity, cell-based; details: read-out: Activity; outline: as §1
[23] = Cytotoxicity against mouse 3T3-L1 cells transfected with Lenti-PPARgamma-Luc reporter assessed as cell viability at 3 uM incubated for 48 hrs by CCK-8 assay relative to control; type: toxicity, cell-based; details: read-out: Activity; outline: as §1
[24] = Cytotoxicity against mouse 3T3-L1 cells assessed as cell viability at 7.5 uM incubated for 48 hrs by CCK-8 assay relative to control; type: toxicity, cell-based; details: read-out: Activity; outline: as §2
[25] = Cytotoxicity against mouse 3T3-L1 cells assessed as cell viability at 2.5 uM incubated for 48 hrs by CCK-8 assay relative to control; type: toxicity, cell-based; details: read-out: Activity; outline: as §2

Structure (SMILES)	viability at 48 h, 10 µM [2] [%]	viability at 48 h, 15 µM [3] [%]	viability at 48 h, 25 µM [4] [%]	viability at 48 h, 1 µM [6] [%]	viability at 48 h, 20 µM [7] [%]	inhibition (3T3-L1 [8])	viability at 48 h, 0.1 µM [9] [%]	viability at 48 h, 10 µM [10] [%]	viability at 48 h, 5 µM [11] [%]	Activity (3T3-L1 [12])	Activity (3T3-L1 [13])	viability at 48 h, 20 µM [14] [%]	viability at 48 h, 5 µM [15] [%]	viability at 48 h, 15 µM [16] [%]	viability at 48 h, 7.5 µM [17] [%]	viability at 48 h, 2.5 µM [18] [%]	IC50 (3T3-L1 [12]) [µM]	also measured
COc1cc2c(cc1O)[C@@H](Cc1ccc(O)c(Oc3cc4c(cc3OC)CCN(C)[C@@H]4Cc3ccc(O)cc3)c1)N(C)CC2	> 80	> 80	< 80	> 80	> 80	Active	> 80	> 80	> 80	Dose-Dependent Effect	Dose-Dependent Effect	> 80	> 80	> 80				viability at 48 h, 30 µM [1]: < 80%; viability at 48 h, 25 µM [5]: < 80%
COc1ccc(C[C@@H]2c3cc(Oc4cc(/C=C5\CN(C)CCc6cc(OC)c(OC)cc65)ccc4O)c(OC)cc3CCN2C)cc1	> 80	> 80	< 80	> 80	< 80	Active	> 80	> 80	> 80	Dose-Dependent Effect	Dose-Dependent Effect	< 80	> 80	> 80	> 80	> 80		
C=C(c1ccc(O)c(Oc2cc3c(cc2OC)CCN(C)[C@@H]3Cc2ccc(OC)cc2)c1)[C@H]1c2cc(OC)c(OC)cc2CCN1C	< 80			> 80		Active	> 80	< 80	> 80	Dose-Dependent Effect	Dose-Dependent Effect		> 80		< 80		4.6	viability at 48 h, 3 µM [19]: > 80%; viability at 48 h, 1 µM [20]: > 80%; viability at 48 h, 2 µM [21]: > 80%; viability at 48 h, 4 µM [22]: > 80%; viability at 48 h, 3 µM [23]: > 80%; viability at 48 h, 7.5 µM [24]: < 80%
COc1ccc(C[C@@H]2c3cc(Oc4cc(C[C@@H]5c6cc(OC)c(OC)cc6CCN5C)ccc4O)c(OC)cc3CCN2C)cc1 [NEFERINE]	> 80	< 80		> 80	< 80	Active	> 80	> 80	> 80	Dose-Dependent Effect	Dose-Dependent Effect	< 80	> 80	< 80	> 80	> 80	6.1	viability at 48 h, 2.5 µM [25]: > 80%
COc1ccc(C[C@@H]2c3cc(Oc4cc(C[C@H]5c6cc(OC)c(OC)cc6CCN5C)ccc4O)c(OC)cc3CCN2C)cc1	< 80	> 80		> 80		Active	> 80	< 80	> 80	Dose-Dependent Effect	Dose-Dependent Effect		> 80		< 80		4.5	viability at 48 h, 3 µM [19]: > 80%; viability at 48 h, 1 µM [20]: > 80%; viability at 48 h, 2 µM [21]: > 80%; viability at 48 h, 4 µM [22]: > 80%; viability at 48 h, 3 µM [23]: > 80%; viability at 48 h, 7.5 µM [24]: < 80%
C=C(c1ccc(O)c(Oc2cc3c(cc2OC)CCN(C)[C@@H]3Cc2ccc(OC)cc2)c1)[C@@H]1c2cc(O)c(OC)cc2CCN1C	> 80	< 80		> 80	< 80	Active	> 80	> 80	> 80	Dose-Dependent Effect	Dose-Dependent Effect	< 80	> 80	< 80	> 80	> 80	8.8	viability at 48 h, 2.5 µM [25]: > 80%
C=C(c1ccc(O)c(Oc2cc3c(cc2OC)CCN(C)[C@@H]3Cc2ccc(OC)cc2)c1)[C@H]1c2cc(O)c(OC)cc2CCN1C	< 80			> 80		Active	> 80	< 80	> 80	Dose-Dependent Effect	Dose-Dependent Effect		> 80		< 80		4.5	viability at 48 h, 3 µM [19]: > 80%; viability at 48 h, 1 µM [20]: > 80%; viability at 48 h, 2 µM [21]: > 80%; viability at 48 h, 4 µM [22]: > 80%; viability at 48 h, 3 µM [23]: > 80%; viability at 48 h, 7.5 µM [24]: < 80%
C=C(c1ccc(O)c(Oc2cc3c(cc2OC)CCN(C)[C@@H]3Cc2ccc(OC)cc2)c1)[C@@H]1c2cc(OC)c(OC)cc2CCN1C	> 80	> 80	< 80	> 80	< 80	Active	> 80	> 80	> 80	Dose-Dependent Effect	Dose-Dependent Effect	< 80	> 80	> 80	> 80	> 80	10.7	
C=C(c1ccc(OC)cc1)[C@@H]1c2cc(Oc3cc(C[C@H]4c5cc(OC)c(OC)cc5CCN4C)ccc3O)c(OC)cc2CCN1C	> 80	> 80	< 80	> 80	< 80	Active	> 80	> 80	> 80	Dose-Dependent Effect	Dose-Dependent Effect	< 80	> 80	> 80	> 80	> 80		
CC[C@H](C)C(=O)O[C@H]1C[C@@H](C)C=C2C=C[C@H](C)[C@H](CC[C@@H]3C[C@@H](O)CC(=O)O3)[C@H]21 [LOVASTATIN]													> 80					
COc1ccc(C[C@@H]2c3cc(Oc4cc(C[C@@H]5c6cc(O)c(OC)cc6CCN5C)ccc4O)c(OC)cc3CCN2C)cc1 [ISOLIENSININE]	> 80	< 80		> 80	< 80	Active	> 80	> 80	> 80	Dose-Dependent Effect	Dose-Dependent Effect	< 80	> 80	< 80	> 80	> 80		viability at 48 h, 2.5 µM [25]: > 80%
